{
  "source": "ChEMBL document CHEMBL4350987",
  "about": "“Design, synthesis and biological evaluation of novel substituted purine isosters as EGFR kinase inhibitors, with promising pharmacokinetic profile and in vivo efficacy” (Eur J Med Chem, 2019)",
  "note": "The source made the active and inactive calls. No cut-off for these calls is given here.",
  "data": [
    {"tested_on": "A549", "test": "Antiproliferative activity against human A549 cells overexpressing EGFR assessed as reduction in cell viability incubated for 72 hrs by MTT assay", "type": "functional, cell-based", "details": "A549, 72 h", "summary_of_the_method": "(§1)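 Cells seeded at 5×10^3/well in complete medium (DMEM or RPMI, 10% FBS) and left 24 h at 37 °C, 5% CO2. Compounds added at 0.5–150 μM for 72 h. MTT (0.3 mg/mL in PBS) applied for 3 h, formazan dissolved in DMSO, OD read at 570 nm against 650 nm reference. IC50 from four-parameter logistic fit; three experiments in triplicate.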", "units": {"IC50": "µM"}, "values": [
      {"smiles": "Fc1cccc(COc2ccc(Nc3ccnc4[nH]c(-c5ccco5)nc34)cc2Cl)c1", "IC50": 3}
    ]},
    {"tested_on": "MCF7", "test": "Antiproliferative activity against human MCF7 cells assessed as reduction in cell viability incubated for 72 hrs by MTT assay", "type": "functional, cell-based", "details": "MCF7, 72 h", "summary_of_the_method": "as §1", "units": {"IC50": "µM"}, "values": [
      {"smiles": "Fc1cccc(COc2ccc(Nc3ccnc4[nH]c(-c5ccco5)nc34)cc2Cl)c1", "IC50": 126}
    ]},
    {"tested_on": "A549", "test": "Antiproliferative activity against human A549 cells overexpressing EGFR assessed as reduction in cell viability at 1 to 60 uM incubated for 72 hrs by MTT assay", "type": "functional, cell-based", "details": "not given", "values": [
      {"smiles": "CS(=O)(=O)CCNCc1ccc(-c2nc3c(Nc4ccc(OCc5cccc(F)c5)c(Cl)c4)ccnc3[nH]2)o1", "inhibition": "inactive"},
      {"smiles": "Fc1cccc(COc2ccc(Nc3ccnc4[nH]c(-c5ccco5)nc34)cc2Cl)c1", "inhibition": "Active"}
    ]},
    {"tested_on": "not listed separately", "test": "AUC (1 to 48 hrs) in human A549 cells overexpressing EGFR at 1 uM measured per 0.1 million cells by LC-MS/MS analysis", "details": "a549, 48 h", "units": {"AUC": "nmol/100.000 cells x h"}, "values": [
      {"smiles": "Fc1cccc(COc2ccc(Nc3ccnc4[nH]c(-c5ccco5)nc34)cc2Cl)c1", "AUC": 1.5}
    ]},
    {"biological_target": "Receptor tyrosine-protein kinase erbB-2 (Homo sapiens) (UniProt P04626)", "sequence (P04626 whole entry, the tested form may be a part)": "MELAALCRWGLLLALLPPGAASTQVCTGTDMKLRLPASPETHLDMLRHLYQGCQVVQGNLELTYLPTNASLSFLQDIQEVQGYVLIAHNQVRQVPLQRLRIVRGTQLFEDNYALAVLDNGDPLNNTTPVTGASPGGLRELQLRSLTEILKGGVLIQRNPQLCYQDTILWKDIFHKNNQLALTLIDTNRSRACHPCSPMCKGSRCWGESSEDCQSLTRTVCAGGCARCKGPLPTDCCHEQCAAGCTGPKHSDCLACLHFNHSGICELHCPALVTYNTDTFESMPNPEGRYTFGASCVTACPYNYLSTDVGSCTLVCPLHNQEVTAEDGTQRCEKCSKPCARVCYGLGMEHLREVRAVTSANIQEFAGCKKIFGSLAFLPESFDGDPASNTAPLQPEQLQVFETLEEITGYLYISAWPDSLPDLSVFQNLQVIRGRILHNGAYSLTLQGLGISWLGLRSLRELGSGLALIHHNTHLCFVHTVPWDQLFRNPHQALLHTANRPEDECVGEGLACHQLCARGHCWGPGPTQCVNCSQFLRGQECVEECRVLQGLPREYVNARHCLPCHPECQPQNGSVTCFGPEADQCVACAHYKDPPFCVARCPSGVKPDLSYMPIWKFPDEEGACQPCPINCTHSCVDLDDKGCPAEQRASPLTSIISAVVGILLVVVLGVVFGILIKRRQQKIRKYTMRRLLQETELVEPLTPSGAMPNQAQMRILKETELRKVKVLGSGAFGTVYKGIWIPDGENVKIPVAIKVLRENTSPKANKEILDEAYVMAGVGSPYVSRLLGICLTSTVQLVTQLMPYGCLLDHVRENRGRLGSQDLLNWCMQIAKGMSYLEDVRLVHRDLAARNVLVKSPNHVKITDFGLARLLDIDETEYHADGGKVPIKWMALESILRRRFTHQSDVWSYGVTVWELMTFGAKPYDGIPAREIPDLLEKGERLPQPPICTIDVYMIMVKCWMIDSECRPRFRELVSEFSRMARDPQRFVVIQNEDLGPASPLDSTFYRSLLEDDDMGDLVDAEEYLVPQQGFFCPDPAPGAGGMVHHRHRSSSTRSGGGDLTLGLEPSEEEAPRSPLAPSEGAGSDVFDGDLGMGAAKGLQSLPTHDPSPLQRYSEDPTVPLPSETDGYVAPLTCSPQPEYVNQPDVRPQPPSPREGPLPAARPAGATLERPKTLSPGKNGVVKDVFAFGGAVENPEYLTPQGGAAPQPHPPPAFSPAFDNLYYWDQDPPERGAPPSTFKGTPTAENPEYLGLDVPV", "test": "Inhibition of human recombinant GST-tagged HER2 (catalytic domain 676 to end residues) autophosphorylation expressed in baculovirus infected Sf9 cells using poly( Glu, Tyr) 4:1 as substrate at 10 uM incubated for 60 mins by ELISA relative to control", "details": "not given", "summary_of_the_method": "(§2)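 Wells coated with poly-Glu,Tyr (4:1), 20 µg/well overnight at 4 °C, then blocked with 5% BSA. GST-HER2 added at 200 ng/mL final in HEPES/NaCl/NaVO₄/BSA buffer. Reaction started with ATP spanning Km plus 10 mM MnCl₂ final, run 60 min at 37 °C, stopped with EDTA. Phosphotyrosine detected with HRP anti-pTyr and ABTS at 405 nm; triplicate.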", "units": {"inhibition": "%"}, "values": [
      {"smiles": "CS(=O)(=O)CCNCc1ccc(-c2nc3c(Nc4ccc(OCc5cccc(F)c5)c(Cl)c4)ccnc3[nH]2)o1", "inhibition": 46},
      {"smiles": "Fc1cccc(COc2ccc(Nc3ccnc4[nH]c(-c5ccco5)nc34)cc2Cl)c1", "inhibition": 58}
    ]},
    {"tested_on": "NCI-H1975", "test": "Antiproliferative activity against human NCI-H1975 cells assessed as reduction in cell viability incubated for 72 hrs by MTT assay", "type": "functional, cell-based", "details": "NCI-H1975, 72 h", "summary_of_the_method": "as §1", "units": {"IC50": "µM"}, "values": [
      {"smiles": "Fc1cccc(COc2ccc(Nc3ccnc4[nH]c(-c5ccco5)nc34)cc2Cl)c1", "IC50": 10}
    ]},
    {"tested_on": "not listed separately", "test": "Drug uptake in human A549 cells overexpressing EGFR at 1 uM measured after 24 hrs by LC-MS/MS analysis", "type": "ADME, cell-based", "details": "a549, 24 h", "summary_of_the_method": "(§3)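 A549 cells plated at 1.5×10^5 cells/well and exposed to 1 µM compound for 1, 4, 8, 24 and 48 h. Cells washed twice with ice-cold PBS, then lysed. Intracellular amount measured by LC-MS/MS against standard curves with a stable internal standard.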", "values": [
      {"smiles": "Fc1cccc(COc2ccc(Nc3ccnc4[nH]c(-c5ccco5)nc34)cc2Cl)c1", "Drug uptake": "Active"}
    ]},
    {"biological_target": "Receptor tyrosine-protein kinase erbB-2 (Homo sapiens) (UniProt P04626)", "test": "Inhibition of human recombinant GST-tagged HER2 (catalytic domain 676 to end residues) autophosphorylation expressed in baculovirus infected Sf9 cells using poly( Glu, Tyr) 4:1 as substrate at 1 uM incubated for 60 mins by ELISA relative to control", "details": "not given", "summary_of_the_method": "as §2", "units": {"inhibition": "%"}, "values": [
      {"smiles": "CS(=O)(=O)CCNCc1ccc(-c2nc3c(Nc4ccc(OCc5cccc(F)c5)c(Cl)c4)ccnc3[nH]2)o1", "inhibition": 33},
      {"smiles": "Fc1cccc(COc2ccc(Nc3ccnc4[nH]c(-c5ccco5)nc34)cc2Cl)c1", "inhibition": 24}
    ]},
    {"tested_on": "not listed separately", "test": "Drug concentration in NOD/SCID mouse blood xenografted with human A549 cells overexpressing EGFR at 86 micromol/kg, po administered once daily for 27 days and measured at day 27 at 2 hrs after last administered dose by LC-MS/MS analysis", "type": "ADME, organism-based", "details": "86 µmol/kg, read-out: Ct", "summary_of_the_method": "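A549 xenografts in NOD/SCID mice dosed orally once daily for 27 days, vehicle 0.5% carboxymethyl cellulose: 0.1% Tween 80 in water. Blood collected 2 h after the final dose on day 27, with animals euthanized under isoflurane. Drug level quantified by LC-MS/MS.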", "units": {"concentration at 2 h": "nM"}, "values": [
      {"smiles": "Fc1cccc(COc2ccc(Nc3ccnc4[nH]c(-c5ccco5)nc34)cc2Cl)c1", "concentration at 2 h": 640}
    ]},
    {"tested_on": "not listed separately", "test": "Cmax in C57BL/6N mouse at 34 micromol/kg, po measured upto 24 hrs by LC-MS/MS analysis", "type": "ADME, organism-based", "set-up": "route oral", "details": "in vivo, 34 µmol/kg", "summary_of_the_method": "(§4)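 Male C57BL/6N mice, 10-12 weeks old, n = 5 per group, fasted overnight, single oral gavage dose in 0.5% carboxymethyl cellulose: 0.1% Tween 80 in water. Serial tail bleeds of 10 μL at 0.25, 0.5, 1, 2, 4, 6, 8 and 24 h into 0.1 M citric acid pH 4.5, stored at -80 °C. Samples processed by protein precipitation and evaporation, then quantified in blood by LC-MS/MS.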", "units": {"Cmax": "nM"}, "values": [
      {"smiles": "Fc1cccc(COc2ccc(Nc3ccnc4[nH]c(-c5ccco5)nc34)cc2Cl)c1", "Cmax": 300}
    ]},
    {"tested_on": "A549", "test": "Antitumor activity against human A549 cells overexpressing EGFR xenografted in NOD/SCID mouse assessed as tumor volume at 86 micromol/kg, po administered once daily for 27 days measured at day 27 at 2 hrs after last administered dose (reference value: 1869 +/- 134 mm3)", "type": "functional", "details": "not given", "summary_of_the_method": "(§5)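 NOD/SCID mice (n=4 per group, 2 male, 2 female) injected in each flank with 5×10⁶ A549 cells in DMEM, 10% FBS. Daily oral dosing started at about 150–160 mm³ tumors; vehicle 0.5% carboxymethyl cellulose: 0.1% Tween 80 in water. Caliper measurements every three days, V = π×D×d²/6. Body weight and signs of discomfort monitored. Study ended day 27, 2 h post last dose.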", "units": {"Activity": "mm3"}, "values": [
      {"smiles": "Fc1cccc(COc2ccc(Nc3ccnc4[nH]c(-c5ccco5)nc34)cc2Cl)c1", "Activity": 1311}
    ]},
    {"tested_on": "not listed separately", "test": "Drug uptake in human A549 cells overexpressing EGFR at 1 uM measured after 48 hrs by LC-MS/MS analysis", "type": "ADME, cell-based", "details": "a549, 48 h", "summary_of_the_method": "as §3", "values": [
      {"smiles": "Fc1cccc(COc2ccc(Nc3ccnc4[nH]c(-c5ccco5)nc34)cc2Cl)c1", "Drug uptake": "0.04 nmol/100,000 cells"}
    ]},
    {"tested_on": "not listed separately", "test": "AUC (0 to 24 hrs) in C57BL/6N mouse at 34 micromol/kg, po measured upto 24 hrs by LC-MS/MS analysis", "type": "ADME, organism-based", "set-up": "time < 24 hr, route oral", "details": "in vivo, 34 µmol/kg", "summary_of_the_method": "as §4", "units": {"AUC(0-t) at 24 h": "µM·h"}, "values": [
      {"smiles": "Fc1cccc(COc2ccc(Nc3ccnc4[nH]c(-c5ccco5)nc34)cc2Cl)c1", "AUC(0-t) at 24 h": 2.1}
    ]},
    {"biological_target": "Receptor tyrosine-protein kinase erbB-2 (Homo sapiens) (UniProt P04626)", "test": "Inhibition of HER2 autophosphorylation in human HCC1954 cells overexpressing HER2 at 0.02 to 2 uM incubated for 1 hr by Western blot analysis", "type": "cell-based", "details": "not given", "summary_of_the_method": "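HCC-1954 cells at 60-70% confluence exposed to 0.02 and 2 μM compound for 1 h, then lysed in RIPA with protease inhibitors. About 10 µg protein separated by SDS-PAGE and blotted to PVDF. Phospho- and total HER2 antibodies at 1:1000, HRP secondaries, ECL read-out; β-actin used for normalization.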", "values": [
      {"smiles": "CS(=O)(=O)CCNCc1ccc(-c2nc3c(Nc4ccc(OCc5cccc(F)c5)c(Cl)c4)ccnc3[nH]2)o1", "inhibition": "Active"}
    ]},
    {"tested_on": "HCC1954", "test": "Antiproliferative activity against human HCC1954 cells overexpressing HER2 assessed as reduction in cell viability incubated for 72 hrs by MTT assay", "type": "functional, cell-based", "details": "HCC1954, 72 h", "summary_of_the_method": "as §1", "units": {"IC50": "µM"}, "values": [
      {"smiles": "Fc1cccc(COc2ccc(Nc3ccnc4[nH]c(-c5ccco5)nc34)cc2Cl)c1", "IC50": 9}
    ]},
    {"tested_on": "HCC1954", "test": "Antiproliferative activity against human HCC1954 cells overexpressing HER2 assessed as reduction in cell viability at 1 to 60 uM incubated for 72 hrs by MTT assay", "type": "functional, cell-based", "details": "not given", "values": [
      {"smiles": "CS(=O)(=O)CCNCc1ccc(-c2nc3c(Nc4ccc(OCc5cccc(F)c5)c(Cl)c4)ccnc3[nH]2)o1", "inhibition": "inactive"},
      {"smiles": "Fc1cccc(COc2ccc(Nc3ccnc4[nH]c(-c5ccco5)nc34)cc2Cl)c1", "inhibition": "Active"}
    ]},
    {"tested_on": "not listed separately", "test": "Toxicity in NOD/SCID mouse xenografted with human A549 cells overexpressing EGFR assessed as changes in body weight at 86 micromol/kg, po administered once daily for 27 days", "type": "organism-based", "details": "in vivo, 648 h", "summary_of_the_method": "as §5", "values": [
      {"smiles": "Fc1cccc(COc2ccc(Nc3ccnc4[nH]c(-c5ccco5)nc34)cc2Cl)c1", "Activity": "Non-Toxic"}
    ]},
    {"tested_on": "not listed separately", "test": "Tmax in C57BL/6N mouse at 34 micromol/kg, po measured upto 24 hrs by LC-MS/MS analysis", "type": "ADME, organism-based", "details": "in vivo, 34 µmol/kg", "summary_of_the_method": "as §4", "units": {"Tmax": "h"}, "values": [
      {"smiles": "Fc1cccc(COc2ccc(Nc3ccnc4[nH]c(-c5ccco5)nc34)cc2Cl)c1", "Tmax": 2}
    ]},
    {"biological_target": "Epidermal growth factor receptor (Homo sapiens) (UniProt P00533)", "sequence (P00533 whole entry)": "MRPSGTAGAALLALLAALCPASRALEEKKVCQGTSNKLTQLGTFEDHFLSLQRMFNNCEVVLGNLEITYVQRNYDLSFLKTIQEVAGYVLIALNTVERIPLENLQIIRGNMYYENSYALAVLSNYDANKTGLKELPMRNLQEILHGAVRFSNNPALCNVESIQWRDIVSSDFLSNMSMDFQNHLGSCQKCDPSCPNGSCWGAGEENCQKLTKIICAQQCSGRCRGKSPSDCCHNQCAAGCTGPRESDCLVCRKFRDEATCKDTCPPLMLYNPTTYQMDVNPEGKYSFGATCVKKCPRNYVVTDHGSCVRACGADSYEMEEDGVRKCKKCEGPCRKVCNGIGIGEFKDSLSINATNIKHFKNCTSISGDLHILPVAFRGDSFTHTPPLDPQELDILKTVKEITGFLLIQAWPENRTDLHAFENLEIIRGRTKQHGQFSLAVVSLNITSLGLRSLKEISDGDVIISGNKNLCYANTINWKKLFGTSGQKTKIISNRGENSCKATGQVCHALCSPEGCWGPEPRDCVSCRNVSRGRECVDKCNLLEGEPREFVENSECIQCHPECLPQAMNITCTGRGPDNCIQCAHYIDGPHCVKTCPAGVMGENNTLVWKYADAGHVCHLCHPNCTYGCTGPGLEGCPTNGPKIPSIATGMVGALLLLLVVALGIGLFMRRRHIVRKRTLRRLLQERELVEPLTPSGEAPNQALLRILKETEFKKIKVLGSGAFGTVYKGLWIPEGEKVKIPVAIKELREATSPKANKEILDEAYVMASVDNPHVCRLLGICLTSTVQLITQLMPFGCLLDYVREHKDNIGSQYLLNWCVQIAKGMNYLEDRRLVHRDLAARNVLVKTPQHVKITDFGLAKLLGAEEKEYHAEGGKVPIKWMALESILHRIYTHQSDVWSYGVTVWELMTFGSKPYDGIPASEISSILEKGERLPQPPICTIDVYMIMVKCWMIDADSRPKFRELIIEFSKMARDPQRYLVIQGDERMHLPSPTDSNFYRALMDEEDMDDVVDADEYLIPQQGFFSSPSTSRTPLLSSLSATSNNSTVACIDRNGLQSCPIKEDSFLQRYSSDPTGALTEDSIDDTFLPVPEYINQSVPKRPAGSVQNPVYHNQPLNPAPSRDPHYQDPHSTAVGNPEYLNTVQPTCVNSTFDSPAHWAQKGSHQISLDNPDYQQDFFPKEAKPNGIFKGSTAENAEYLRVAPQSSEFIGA", "test": "Inhibition of EGFR autophosphorylation in human A549 cells overexpressing EGFR at 1 to 10 uM treated with compound for 10 mins prior to EGF stimulation for 10 mins by Western blot analysis", "type": "cell-based", "details": "not given", "summary_of_the_method": "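A549 cells grown to 60-70% confluence, then serum-starved 24 h. Exposed to compound for 10 min, then stimulated with 100 ng/mL EGF for 10 min at 37 °C and lysed in RIPA with protease inhibitors. About 10 µg protein run on SDS-PAGE, blotted to PVDF. Phospho- and total EGFR probed at 1:1000, HRP secondaries, ECL detection; β-actin for normalization.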", "values": [
      {"smiles": "CS(=O)(=O)CCNCc1ccc(-c2nc3c(Nc4ccc(OCc5cccc(F)c5)c(Cl)c4)ccnc3[nH]2)o1", "inhibition": "Active"},
      {"smiles": "Fc1cccc(COc2ccc(Nc3ccnc4[nH]c(-c5ccco5)nc34)cc2Cl)c1", "inhibition": "Active"}
    ]}
  ]
}
